Test results reported in ChEMBL document CHEMBL3862037 (J Med Chem, 2016).

Columns and labels:
[1] = Displacement of [3H]nisoxetine from NET in Sprague-Dawley rat frontal cortex membranes incubated for 180 mins by radioligand binding assay; design: species or system Membrane
[2] = biological target: Sodium-dependent dopamine transporter (Rattus norvegicus, UniProt P23977); test: Displacement of [3H]WIN35,428 from DAT in Sprague-Dawley rat brain membranes incubated for 120 mins by radioligand binding assay; assay type: cell membranes, Membrane
Chain of Sodium-dependent dopamine transporter (Rattus norvegicus, UniProt P23977) (P23977 whole entry): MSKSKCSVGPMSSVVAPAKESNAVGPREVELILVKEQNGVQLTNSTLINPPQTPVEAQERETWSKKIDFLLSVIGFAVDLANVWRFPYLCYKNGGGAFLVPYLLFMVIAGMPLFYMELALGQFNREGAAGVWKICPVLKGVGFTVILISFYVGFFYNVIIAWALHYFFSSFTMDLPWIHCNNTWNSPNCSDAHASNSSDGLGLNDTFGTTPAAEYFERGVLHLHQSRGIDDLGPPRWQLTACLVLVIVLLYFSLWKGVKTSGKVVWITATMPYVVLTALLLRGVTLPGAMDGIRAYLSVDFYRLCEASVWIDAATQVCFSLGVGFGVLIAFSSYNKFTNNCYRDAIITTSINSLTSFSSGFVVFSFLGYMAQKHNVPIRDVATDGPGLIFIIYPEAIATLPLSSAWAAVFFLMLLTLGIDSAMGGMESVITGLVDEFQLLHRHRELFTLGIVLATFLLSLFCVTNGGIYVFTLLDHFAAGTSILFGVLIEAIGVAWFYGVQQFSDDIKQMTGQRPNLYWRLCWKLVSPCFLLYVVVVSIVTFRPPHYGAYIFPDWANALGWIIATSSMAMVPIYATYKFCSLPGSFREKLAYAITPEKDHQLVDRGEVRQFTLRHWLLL

Rattus norvegicus [3] = species: Rattus norvegicus; test: Selectivity index, ratio of Ki for SERT in Sprague-Dawley rat brain stem membranes to Ki for DAT in Sprague-Dawley rat brain membranes; assay type: cell membranes
Rattus norvegicus [4] = species: Rattus norvegicus; test: Selectivity index, ratio of Ki for NET in Sprague-Dawley rat frontal cortex membranes to Ki for DAT in Sprague-Dawley rat brain membranes; assay type: cell membranes
[5] = biological target: Sodium-dependent serotonin transporter (Rattus norvegicus, UniProt P31652); test: Displacement of [3H]citalopram from SERT in Sprague-Dawley rat brain stem membranes incubated for 60 mins by radioligand binding assay; assay type: tissue-based
Chain of Sodium-dependent serotonin transporter (P31652 whole entry): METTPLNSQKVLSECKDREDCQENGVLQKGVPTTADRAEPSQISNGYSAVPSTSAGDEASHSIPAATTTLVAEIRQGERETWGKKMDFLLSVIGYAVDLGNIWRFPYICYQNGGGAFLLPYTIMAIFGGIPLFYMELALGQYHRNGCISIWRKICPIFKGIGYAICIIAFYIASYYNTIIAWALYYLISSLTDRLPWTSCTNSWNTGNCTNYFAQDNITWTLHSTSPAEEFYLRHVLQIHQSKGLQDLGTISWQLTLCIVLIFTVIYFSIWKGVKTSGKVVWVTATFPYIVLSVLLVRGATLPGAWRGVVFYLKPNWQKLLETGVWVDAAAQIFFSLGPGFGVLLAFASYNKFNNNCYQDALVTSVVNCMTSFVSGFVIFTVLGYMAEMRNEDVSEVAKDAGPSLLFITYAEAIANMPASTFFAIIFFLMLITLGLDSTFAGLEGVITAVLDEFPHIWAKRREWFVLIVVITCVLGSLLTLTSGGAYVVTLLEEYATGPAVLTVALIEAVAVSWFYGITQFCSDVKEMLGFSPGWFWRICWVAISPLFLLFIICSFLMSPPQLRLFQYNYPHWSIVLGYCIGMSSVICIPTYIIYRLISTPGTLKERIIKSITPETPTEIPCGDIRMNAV

[6] = Stability in mouse liver microsomes assessed as compound degradation at 10 uM in presence of NADPH regenerating system measured < 30 mins mins by LC/MS/MS method; assay type: ADME; settings: 0.5 h
Summary of the method: (§1)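 Mouse liver microsomes (0.5 mg/mL) in 100 mM potassium phosphate pH 7.4 with NADPH regenerating system. Compound at 10 µM final; testosterone as positive control. Parent compound loss followed over time by LC/MS/MS on a C18 column with formic acid/acetonitrile gradient.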

D(2) dopamine receptor [7] = biological target: T1, D(2) dopamine receptor (Homo sapiens, UniProt P14416); test: Displacement of [3H]N-methylspiperone from human D2R expressed in HEK293 cell membranes incubated for 1 hr by radioligand binding assay
T1 sequence (P14416 whole entry): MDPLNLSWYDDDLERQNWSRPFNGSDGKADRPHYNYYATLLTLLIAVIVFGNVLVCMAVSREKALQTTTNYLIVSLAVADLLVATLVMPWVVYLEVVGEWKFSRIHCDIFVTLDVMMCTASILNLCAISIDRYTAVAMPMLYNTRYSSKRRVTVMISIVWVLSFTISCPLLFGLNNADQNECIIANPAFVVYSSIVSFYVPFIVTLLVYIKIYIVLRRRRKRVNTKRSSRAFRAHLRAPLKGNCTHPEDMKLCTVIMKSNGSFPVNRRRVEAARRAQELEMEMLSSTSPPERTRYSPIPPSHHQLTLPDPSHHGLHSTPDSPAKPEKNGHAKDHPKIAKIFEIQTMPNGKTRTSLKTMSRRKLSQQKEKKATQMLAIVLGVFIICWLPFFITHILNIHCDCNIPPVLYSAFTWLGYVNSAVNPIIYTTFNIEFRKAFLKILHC
Summary of the method: (§2)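 Membranes from HEK293 cells stably expressing human D2R (20 µg protein) or D4R (30 µg protein). Buffer: EBSS with 0.2 mM sodium metabisulfite and 0.4 nM [3H]N-methylspiperone. Test compound at 11 half-log dilutions (100 µM–100 pM or 10 µM–10 pM) in 30% DMSO vehicle. Incubated 1 h at room temperature; nonspecific binding with 10 µM butaclamol.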

D(4) dopamine receptor = biological target: T2, D(4) dopamine receptor (Homo sapiens, UniProt P21917); test: Displacement of [3H]N-methylspiperone from human D4R expressed in HEK293 cell membranes incubated for 1 hr by radioligand binding assay; summary of the method: as §2
T2 sequence (P21917 whole entry): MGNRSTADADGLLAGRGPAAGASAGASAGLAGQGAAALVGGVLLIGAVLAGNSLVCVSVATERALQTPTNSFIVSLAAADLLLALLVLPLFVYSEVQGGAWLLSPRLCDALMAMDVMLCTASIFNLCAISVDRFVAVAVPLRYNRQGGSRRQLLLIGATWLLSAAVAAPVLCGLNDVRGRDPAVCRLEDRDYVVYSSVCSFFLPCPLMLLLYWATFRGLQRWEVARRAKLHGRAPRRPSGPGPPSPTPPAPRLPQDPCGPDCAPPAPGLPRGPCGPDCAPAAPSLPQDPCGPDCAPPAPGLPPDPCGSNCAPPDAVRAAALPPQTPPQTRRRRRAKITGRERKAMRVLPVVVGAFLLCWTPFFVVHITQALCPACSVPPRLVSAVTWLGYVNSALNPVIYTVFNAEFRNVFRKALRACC

[8] = biological target: Sigma non-opioid intracellular receptor 1 (Cavia porcellus, UniProt Q60492); test: Displacement of [3H](+)-pentazocine from sigma1 receptor in whole-guinea pig brain minus cerebellum homogenates incubated for 120 mins by radioligand binding assay
Chain of Sigma non-opioid intracellular receptor 1 (Q60492 whole entry): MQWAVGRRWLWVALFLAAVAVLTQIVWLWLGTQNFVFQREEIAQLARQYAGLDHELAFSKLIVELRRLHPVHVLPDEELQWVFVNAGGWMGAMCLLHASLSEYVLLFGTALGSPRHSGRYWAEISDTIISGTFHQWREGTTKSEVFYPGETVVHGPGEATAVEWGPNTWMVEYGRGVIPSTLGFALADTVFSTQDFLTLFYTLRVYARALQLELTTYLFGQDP
Summary of the method: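 Guinea pig whole-brain (minus cerebellum) membranes, 8.0 mg OWW per tube, in 50 mM Tris-HCl pH 8.0 with 3 nM [3H](+)-pentazocine. Incubated 120 min at room temperature. Nonspecific binding defined by haloperidol. Stopped by GF/B filtration and scintillation counting. IC50 from nonlinear regression, converted to Ki. At least three independent experiments, each in triplicate.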

D(3) dopamine receptor = D(3) dopamine receptor (Homo sapiens, UniProt P35462); test: Displacement of [3H]N-methylspiperone from human D3R expressed in HEK293 cell membranes incubated for 1 hr by radioligand binding assay
Chain of D(3) dopamine receptor (P35462 whole entry): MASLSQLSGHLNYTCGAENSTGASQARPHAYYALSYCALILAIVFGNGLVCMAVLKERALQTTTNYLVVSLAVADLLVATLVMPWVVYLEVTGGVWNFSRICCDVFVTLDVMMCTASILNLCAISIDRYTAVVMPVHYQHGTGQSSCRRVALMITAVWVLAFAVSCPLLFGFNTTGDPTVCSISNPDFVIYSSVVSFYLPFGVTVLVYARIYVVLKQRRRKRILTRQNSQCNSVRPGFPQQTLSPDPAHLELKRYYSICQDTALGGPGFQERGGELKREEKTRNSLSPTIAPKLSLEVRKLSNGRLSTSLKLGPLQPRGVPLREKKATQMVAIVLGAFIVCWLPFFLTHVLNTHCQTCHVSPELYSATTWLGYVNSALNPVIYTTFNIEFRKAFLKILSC

[9] = Induction of locomotor activity in C57BL/6J mouse assessed as increase in traveled distance every 10 mins at 10 to 30 mg/kg, ip; assay type: organism-based; settings: in vivo
[10] = Induction of locomotor activity in C57BL/6J mouse assessed as increase in traveled distance every 10 mins at 10 mg/kg, ip; assay type: organism-based; settings: in vivo
[11] = Displacement of [3H]WIN35,428 from human DAT Y156F mutant expressed in COS7 cell membranes incubated for >90 mins by radioligand binding assay; settings: cos-7
[12] = Stability in mouse liver microsomes assessed as compound remaining at 10 uM in absence of NADPH regenerating system measured after 60 mins by LC/MS/MS method; assay type: ADME, microsome; settings: read-out: Stability
[13] = biological target: Sodium-dependent dopamine transporter (Homo sapiens, UniProt Q01959); test: Displacement of [3H]WIN35,428 from wild type human DAT expressed in COS7 cell membranes incubated for >90 mins by radioligand binding assay; design: species or system COS-7
Chain of Sodium-dependent dopamine transporter (Homo sapiens, UniProt Q01959) (Q01959 whole entry): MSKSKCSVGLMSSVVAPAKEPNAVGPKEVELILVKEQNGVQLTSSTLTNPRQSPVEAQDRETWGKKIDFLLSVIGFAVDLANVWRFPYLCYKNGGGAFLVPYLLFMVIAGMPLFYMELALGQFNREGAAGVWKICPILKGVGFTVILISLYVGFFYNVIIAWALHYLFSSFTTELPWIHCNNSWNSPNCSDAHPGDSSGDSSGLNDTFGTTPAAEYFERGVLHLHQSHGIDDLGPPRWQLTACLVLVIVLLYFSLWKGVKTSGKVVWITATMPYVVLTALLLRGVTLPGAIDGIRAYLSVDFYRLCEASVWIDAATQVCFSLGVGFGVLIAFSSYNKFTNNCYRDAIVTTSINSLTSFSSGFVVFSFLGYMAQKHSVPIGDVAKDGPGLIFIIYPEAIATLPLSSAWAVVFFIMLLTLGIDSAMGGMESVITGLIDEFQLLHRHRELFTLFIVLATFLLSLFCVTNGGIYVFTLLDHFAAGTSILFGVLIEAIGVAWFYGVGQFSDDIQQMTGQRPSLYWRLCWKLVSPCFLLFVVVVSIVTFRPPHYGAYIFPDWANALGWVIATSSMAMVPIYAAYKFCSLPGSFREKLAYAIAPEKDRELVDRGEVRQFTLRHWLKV

[14] = Stability in mouse liver microsomes assessed as half life at 10 uM in presence of NADPH regenerating system by LC/MS/MS method; assay type: ADME; settings: liver microsomes; summary of the method: as §1
D(2) dopamine receptor [15] = biological target: T1, D(2) dopamine receptor; test: Antagonist activity at DRD2 (unknown origin) expressed in HEK293T cells transfected with Galphai1-RLuc8 and gamma2-GFP10 assessed as inhibition of quinpirole-induced Gi1 activation pre-incubated with quinpirole for 10 mins before compound incubation for 10 mins by BRET assay; assay type: cell-based, HEK-293T
Summary of the method: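 HEK-293T cells co-transfected with Flag-tagged D2 receptor, RLuc8-fused Gαi1, GFP10-fused Gγ and untagged Gβ, using constant total plasmid DNA at various partner ratios. Cells preincubated 10 min with 1 µM quinpirole, then 10 min with test compound. Read-out: BRET as fluorescence at 535 nm after 5 µM coelenterazine 400a.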

[16] = Stability in mouse liver microsomes assessed as compound remaining at 10 uM in presence of NADPH regenerating system measured up to 70 mins by LC/MS/MS method; assay type: ADME; settings: read-out: Stability

SMILES	Ki [1] [µM]	Ki [2] [µM]	Ratio Ki (Rattus norvegicus [3])	Ratio Ki (Rattus norvegicus [4])	Ki [5] [µM]	further results
CC(O)CN1CCN(C(=O)C[S+]([O-])C(c2cccc(Cl)c2)c2cccc(Cl)c2)CC1 (stereo unspecified)	> 50	1.38	> 100	> 100	–	–
Fc1ccc(CN2CCN(CCSC(c3ccc(F)cc3)c3ccc(F)cc3)CC2)cc1	6.85	0.00498	> 100	> 100	0.463	–
Fc1ccc(C(SCCN2CCN(Cc3ccc(Cl)cc3)CC2)c2ccc(F)cc2)cc1	7.41	0.0193	> 100	> 100	0.905	–
[O-][S+](CCN1CCN(CCCc2ccccc2)CC1)C(c1ccccc1)c1ccccc1 (stereo unspecified)	–	–	> 100	> 100	7.36	–
O=C(C[S+]([O-])C(c1ccc(F)cc1)c1ccc(F)cc1)N1CCN(Cc2ccc(Cl)cc2)CC1 (stereo unspecified)	63.5	0.0563	> 100	> 100	9.46	–
OC(Cc1ccccc1)CN1CCN(CCSC(c2ccc(F)cc2)c2ccc(F)cc2)CC1 (stereo unspecified)	–	–	> 100	> 100	–	–
CC(O)CN1CCN(C(=O)CSC(c2cccc(Cl)c2)c2cccc(Cl)c2)CC1 (stereo unspecified)	> 50	0.915	> 100	> 100	–	–
[O-][S+](CCN1CCN(Cc2ccc(C(F)(F)F)cc2)CC1)C(c1ccc(F)cc1)c1ccc(F)cc1 (stereo unspecified)	> 50	0.0394	> 100	> 100	6.8	Stability [6]: Unstable
CCc1cc(Cl)c(OC)c(C(=O)NC[C@@H]2CCCN2CC)c1O [ETICLOPRIDE]	–	–	–	–	–	Ki (D(2) dopamine receptor [7]): 0.00026 µM; Ki (D(4) dopamine receptor): 0.0704 µM
c1ccc(CCCN2CCN(CCSC(c3ccccc3)c3ccccc3)CC2)cc1	–	–	> 100	> 100	–	–
CCCCN1C2CCC1CC(OC(c1ccc(F)cc1)c1ccc(F)cc1)C2 (stereo unspecified)	1.67	0.0105	–	–	–	Ki (D(2) dopamine receptor [7]): 0.0681 µM; Ki [8]: 0.0024 µM; Ki (D(4) dopamine receptor): 0.583 µM; Ki (D(3) dopamine receptor): 0.0344 µM
O=C(CSC(c1ccc(F)cc1)c1ccc(F)cc1)N1CCN(Cc2ccc(Cl)cc2)CC1	–	0.0587	> 100	> 100	2.2	–
NC(=O)C[S@@+]([O-])C(c1ccccc1)c1ccccc1 [ARMODAFINIL]	–	–	–	–	–	Activity [9]: Dose-dependent effect; Ki (D(2) dopamine receptor [7]): > 100 µM; Ki [8]: > 100 µM; Activity [10]: Toxic; Ki (D(4) dopamine receptor): > 100 µM; Ki (D(3) dopamine receptor): 39 µM
CC(O)CN1CCN(CC[S+]([O-])C(c2ccccc2)c2ccccc2)CC1 (stereo unspecified)	–	–	> 100	> 100	–	–
[O-][S+](CCN1CCN(CC(O)Cc2ccccc2)CC1)C(c1ccccc1)c1ccccc1 (stereo unspecified)	–	–	> 100	> 100	–	Stability [6]: Unstable
CC(O)CN1CCN(CC[S+]([O-])C(c2ccc(F)cc2)c2ccc(F)cc2)CC1 (stereo unspecified)	–	–	–	–	–	Ki (D(2) dopamine receptor [7]): 0.298 µM; Ki [11]: 9.17 µM; remaining at 1 h, 10 µM [12]: > 95%; Ki [13]: 1.2 µM; half-life at 10 µM [14]: 1 h; Ki (D(4) dopamine receptor): 3.82 µM; IC50 (D(2) dopamine receptor [15]): > 10 µM; remaining at 70 min, 10 µM [16]: 50%; Ki (D(3) dopamine receptor): 0.48 µM
CC(O)CN1CCN(C(=O)CSC(c2ccc(F)cc2)c2ccc(F)cc2)CC1 (stereo unspecified)	–	0.214	> 100	> 100	11.4	Stability [6]: Unstable

SMILES	Ki [1] [µM]	Ki [2] [µM]	Ratio Ki (Rattus norvegicus [3])	Ratio Ki (Rattus norvegicus [4])	Ki [5] [µM]	further results
O=C(CSC(c1ccc(F)cc1)c1ccc(F)cc1)N1CCN(CCCc2ccccc2)CC1	20.2	0.0286	> 100	> 100	3.17	–
CC(O)CN1CCN(C(=O)C[S+]([O-])C(c2ccc(F)cc2)c2ccc(F)cc2)CC1 (stereo unspecified)	–	0.752	> 100	> 100	32.8	–
CC(O)CN1CCN(CCSC(c2ccccc2)c2ccccc2)CC1 (stereo unspecified)	–	–	> 100	> 100	–	–
CCCN1CCN(C(=O)C[S+]([O-])C(c2ccc(F)cc2)c2ccc(F)cc2)CC1 (stereo unspecified)	–	0.279	> 100	> 100	14.5	–
[O-][S+](CCN1CCN(Cc2ccc(Cl)cc2)CC1)C(c1ccc(F)cc1)c1ccc(F)cc1 (stereo unspecified)	> 50	0.00762	> 100	> 100	4.94	Stability [6]: Unstable
Fc1ccc(C(SCCNCCCc2ccccc2)c2ccc(F)cc2)cc1	–	–	–	–	–	Ki (D(2) dopamine receptor [7]): 0.228 µM; Ki [8]: 0.159 µM; Activity [10]: Non-Toxic; Ki (D(4) dopamine receptor): 0.0281 µM; Ki (D(3) dopamine receptor): 0.0659 µM
Fc1ccc(C(SCCN2CCN(Cc3ccccc3)CC2)c2ccc(F)cc2)cc1	8.24	0.0074	> 100	> 100	0.949	–
O=C(C[S+]([O-])C(c1ccc(F)cc1)c1ccc(F)cc1)N1CCN(Cc2ccc(F)cc2)CC1 (stereo unspecified)	–	0.0743	> 100	> 100	23.6	Stability [6]: Unstable
O=C(CSC(c1ccc(F)cc1)c1ccc(F)cc1)N1CCN(Cc2ccc(F)cc2)CC1	–	0.0537	> 100	> 100	6.21	–
Fc1ccc(C(SCCN2CCN(CCCc3ccccc3)CC2)c2ccc(F)cc2)cc1	–	–	> 100	> 100	–	–
[O-][S+](CCN1CCN(Cc2ccccc2)CC1)C(c1ccc(F)cc1)c1ccc(F)cc1 (stereo unspecified)	45.7	0.0272	> 100	> 100	11.2	–
CC(O)CN1CCN(CC[S+]([O-])C(c2cccc(Cl)c2)c2cccc(Cl)c2)CC1 (stereo unspecified)	> 50	0.403	> 100	> 100	58.9	–
CCCN1CCN(C(=O)CSC(c2ccc(F)cc2)c2ccc(F)cc2)CC1	–	0.277	> 100	> 100	5.97	–
O=C(C[S+]([O-])C(c1ccc(F)cc1)c1ccc(F)cc1)N1CCN(CCCc2ccccc2)CC1 (stereo unspecified)	12	0.0376	> 100	> 100	1.32	Stability [6]: Unstable
Fc1ccc(C(SCCN2CCN(Cc3ccc(C(F)(F)F)cc3)CC2)c2ccc(F)cc2)cc1	15.4	0.0266	> 100	> 100	2.02	–
CC(O)CN1CCN(CCSC(c2cccc(Cl)c2)c2cccc(Cl)c2)CC1 (stereo unspecified)	31.3	0.143	> 100	> 100	10.8	–
[O-][S+](CCN1CCN(Cc2ccc(F)cc2)CC1)C(c1ccc(F)cc1)c1ccc(F)cc1 (stereo unspecified)	> 50	0.00967	> 100	> 100	8.52	Stability [6]: Unstable
